11 compounds from ChEMBL document CHEMBL4673212, “Investigation of synergistic antimicrobial effects of the drug combinations of meropenem and 1,2-benzisoselenazol-3(2H)-one derivatives on carbapenem-resistant Enterobacteriaceae producing NDM-1” (Eur J Med Chem, 2018) can be followed below.

Series [1] is described as follows: Inhibition of bacterial VIM-1. Further details: species or system Bacteria.
A short description of series [2]: Covalent inhibition of bacterial NDM-1. Further details: species or system Bacteria.
Series [3] can be described thus: Inhibition of recombinant bacterial NDM-1 by fluorogenic assay. Further details: species or system Bacteria.
Series [4] can be described thus: Competitive inhibition of recombinant bacterial His6-tagged TEV protease site linked NDM-1 (32 to […] residues) expressed in Escherichia coli BL21 (DE3). Also noted: species or system Bacteria.
Series [5] has as its system Escherichia coli. The series is described as follows: Synergistic antibacterial activity against Escherichia coli TG1 transformed with IncX3 plasmid expressing blaNDM-1 assessed as ratio of negative logarithm of fractional inhibitory concentration index to non-hydrogen atom in presence of meropenem incubated for overnight by CLSI protocol based assay. It counts as functional. The settings on record: time 12 hrs. Summed up: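 In E. coli TG1 carrying the IncX3 blaNDM-1 plasmid, the FIC index was taken from overnight CLSI-based MICs of compound, meropenem and their 1:1 mass mixture, read by eye. Synergistic efficiency = −ln(FIC index) divided by the number of non-hydrogen atoms. At least triplicate assays.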

Series [6] has as its system Escherichia coli. Briefly: Synergistic antibacterial activity against Escherichia coli TG1 transformed with IncX3 plasmid expressing blaNDM-1 assessed as fractional inhibitory concentration index in presence of meropenem incubated for overnight by CLSI protocol based assay. It counts as functional. As to conditions: time 12 hrs. Summed up:
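FIC index from MICs of compound alone, meropenem alone, and the 1:1 (mass) compound–meropenem combination, read by eye after overnight incubation in a CLSI-based assay. FIC index = MICcombo/MICcpd + MICcombo/MICMem. FIC index ≤0.5 counted as synergy. At least triplicate assays. Clinical NDM-1 isolates for 17-39; E. coli TG1 carrying the IncX3 blaNDM-1 plasmid for 15.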

The nature of series [7]: Growth inhibition of Escherichia coli TG1 transformed with IncX3 plasmid expressing blaNDM-1 incubated for overnight by CLSI protocol based assay. The settings on record: 12 h.
Series [8] deals with Escherichia coli. Briefly: Potentiation of meropenem-induced antibacterial activity against Escherichia coli TG1 transformed with IncX3 plasmid expressing blaNDM-1 assessed as bacterial growth inhibition by measuring meropenem MIC incubated for overnight by CLSI protocol based assay. As to conditions: time 12 hrs. It is filed as functional.

Structures are written as SMILES. In brackets after ≈: the same amount, converted by molar mass.

With `O=C(O)[C@@H]1SC[C@H]2CS[C@H](CS)N21`, the midpoint of inhibition in series [1], the IC50, lay at 23 µM.
As to `N[C@@H](C(=O)N[C@@H]1C(=O)N2C(C(=O)O)=C(Cl)CS[C@H]12)c1ccccc1` [CEFACLOR ANHYDROUS], the Ki in series [2] was 2300 µM.
As for `NCCNCc1ccc(C(=O)N[C@H]2Cc3cccc(C(=O)O)c3O[B-]2(O)O)cc1`, in series [3], the IC50 (commonly the concentration that gives 50% inhibition) was 0.004 µM.
For the compound `O=C(O)[C@H]1CCCCN1C(=O)C(CS)Cc1ccccc1` (mixture of isomers), the IC50 in series [4] is 0.7 µM.
Take `COc1ccc(Cn2[se]c3ccccc3c2=O)cc1`: the Ratio with Escherichia coli [5] amounted to 0.088. Further, the “fractional inhibitory concentration index (FICI)” value in the series with Escherichia coli [6] came out at 0.188. Besides, the MIC result in series [7] was “>= 128 ug ml-1”; in the series on Escherichia coli [8], 8 µg/mL.
For `O=c1c2ccccc2[se]n1CCN1CCOCC1` the same measures were 0.039, 0.5, 64 µg/mL (≈ 206 µM) and 16 µg/mL.
For `CCN(CC)CCn1[se]c2ccccc2c1=O` the same measures were 0.041, 0.5, 64 µg/mL (≈ 215 µM) and 16 µg/mL.
The like results for `O=C1N[Se]c2ccccc2C(=O)N1` were, in that order, 0.107, 0.25, 64 µg/mL (≈ 265 µM) and 8 µg/mL.
`O=c1c2ccccc2[se]n1CCO`: the Ratio in the series with Escherichia coli [5] worked out at 0.022. Further, the “fractional inhibitory concentration index (FICI)” value in the series on Escherichia coli [6] stood at 0.75. The MIC in series [7] stood at 32 µg/mL (≈ 132 µM); in the series on Escherichia coli [8], 16 µg/mL.
Consider `CCN(CC)CCCC(C)n1[se]c2ccccc2c1=O` (configuration not stated), for which, in the series on Escherichia coli [5], the Ratio worked out at 0.084. Further, the “fractional inhibitory concentration index (FICI)” value in the series on Escherichia coli [6] came to 0.188. Also, the MIC result was “>= 128 ug ml-1” in series [7] and 8 µg/mL with Escherichia coli [8].
As for `O=c1c2ccccc2[se]n1-c1ccc(CO)cc1`, in the series with Escherichia coli [5], the Ratio is reported as 0.054. Further, the “fractional inhibitory concentration index (FICI)” value in the series with Escherichia coli [6] turned out to be 0.375. Moreover, the MIC entry was “>= 128 ug ml-1” in series [7] and 16 µg/mL with Escherichia coli [8].
